Calls of active or inactive are those of the source.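 Rule for the calls: active = MIC showing a fourfold drop that lands at or below 10 µM; inactive = fourfold-lowered MIC still above 10 µM.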
Key:
[1] = test system: K. pneumoniae BAA-2146 NDM-1, imipenem synergy, growth MIC; assay: imipenem potentiation against NDM-1 K. pneumoniae, late-stage follow-up, VIM-2 MBL inhibitor project, BAA-2146, NDM-1 transformed, nonselective, MIC fold reduction (AID 624082)
Procedure, shortened: (§1)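 Assay system – log-phase bacterial culture in a checkerboard broth microdilution · Buffer or medium – Mueller-Hinton broth, cation-adjusted (CAMHB) · Reagent – imipenem, two-fold titration series · Dosing – test compound two-fold serial titration, crossed with imipenem titration · Times – aerobic incubation of inoculated wells, at least 18 h, 37 °C · Read-out – MIC per CLSI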

[2] = as above; settings: K. pneumoniae BAA-2146 NDM-1, imipenem synergy, growth MIC; measured here: max imipenem fold potentiation; stronger effect = higher value
Procedure, shortened: as §1

Structure (SMILES)	MIC [1]	fold potentiation [2]
CCN(CC)OC(=O)CN1C(=O)/C(=C/c2c(Cl)cccc2Cl)SC1=S	> 100 µM (inactive)	
O=C(CN1C(=O)/C(=C/c2c(Cl)ccc(Cl)c2Cl)SC1=S)NN1CCCCC1	> 50 µM (inactive)	
CN1CCN(NC(=O)CN2C(=O)/C(=C/c3c(Cl)ccc(Cl)c3Cl)SC2=S)CC1	> 50 µM (inactive)	2
CC(C)N1CCN(NC(=O)CN2C(=O)/C(=C/c3c(Cl)cccc3Cl)SC2=S)CC1	> 50 µM (inactive)	
CC(=O)N1CCN(NC(=O)CN2C(=O)/C(=C/c3c(Cl)cccc3Cl)SC2=S)CC1	> 50 µM (inactive)	
O=C(CN1C(=O)/C(=C/c2c(Cl)cccc2Cl)SC1=S)NN1CCN(Cc2ccccc2)CC1	> 50 µM (inactive)	
CN1CCN(NC(=O)CN2C(=O)/C(=C/c3c(C(F)(F)F)ccc(Cl)c3Cl)SC2=S)CC1	> 50 µM (inactive)	2
O=C(CN1C(=O)/C(=C/c2c(Cl)ccc(Cl)c2Cl)SC1=S)NCc1ccccn1	> 50 µM (inactive)	
O=C(O)CN1C(=O)/C(=C/c2c(F)cccc2C(F)(F)F)SC1=S	> 50 µM (inactive)	
CN1CCN(NC(=O)CN2C(=O)/C(=C/c3c(F)cccc3Cl)SC2=S)CC1	> 50 µM (inactive)	2
O=C(CN1C(=O)/C(=C/c2c(Cl)cccc2Cl)SC1=S)NN1CCNCC1	> 50 µM (inactive)	
O=C(CN1C(=O)/C(=C/c2c(Cl)ccc(Cl)c2Cl)SC1=S)NN1CCNCC1	> 50 µM (inactive)	2
CN1CCN(C(=O)CN2C(=O)/C(=C/c3c(Cl)ccc(Cl)c3Cl)SC2=S)CC1	> 50 µM (inactive)	
O=C(CN1C(=O)/C(=C/c2c(Cl)cccc2Cl)SC1=S)NCc1ccccn1	> 100 µM (inactive)	
CN1CCN(NC(=O)CN2C(=O)/C(=C/c3c(Cl)ccc(C(F)(F)F)c3Cl)SC2=S)CC1	> 50 µM (inactive)	2
O=C(CN1C(=O)/C(=C/c2c(Cl)cccc2Cl)SC1=S)NN1CCN(C(=O)c2ccccc2)CC1	> 50 µM (inactive)	
CN1CCN(NC(=O)CN2C(=O)/C(=C/c3c(F)cccc3C(F)(F)F)SC2=S)CC1	> 50 µM (inactive)	2
O=C(O)CN1C(=O)/C(=C/c2c(Cl)cccc2Cl)SC1=S	> 100 µM (inactive)	
CC(C)(C)OC(=O)N1CCN(NC(=O)CN2C(=O)/C(=C/c3c(Cl)ccc(Cl)c3Cl)SC2=S)CC1	> 50 µM (inactive)	
CN1CCN(NC(=O)CN2C(=O)/C(=C/c3c(Cl)cccc3Cl)SC2=S)CC1	> 100 µM (inactive)	2
CC(C)(C)OC(=O)N1CCN(NC(=O)CN2C(=O)/C(=C/c3c(Cl)cccc3Cl)SC2=S)CC1	> 100 µM (inactive)	
